# Publication PMC3206162 (The international journal of biochemistry & cell biology, 2011)
# Like-named read-outs stand apart in the source and are kept apart here. No end group written: not given here.
# Assays:
# [1] = tested on: MEC; experiment: CytoTox-ONE LDH release cytotoxicity assay on MEC; conditions: 72 h, complete media control = 100%; for LDH level, MEC: 10μM peptide; for LDH activity compared to the control, MEC: 100μM peptide
# [2] = tested on: HUVEC; format: cell-based, human; conditions: 72 h
# [3] = tested on: MEC; format: cell-based, human; conditions: 72 h
# [4] = tested on: HUVEC; experiment: CytoTox-ONE LDH release cytotoxicity assay on HUVEC; conditions: 10μM peptide, 72 h
# [5] = tested on: LEC; format: cell-based, human; conditions: 72 h
# [6] = tested on: LEC; conditions: 20 h
# [7] = tested on: LEC; experiment: RTCA E-plate LEC adhesion assay; format: cell-based, human; conditions: read-out: IC50 LEC adhesion; cell index at 1 h; 100, 33, 11, 3.7, 1.2μM
# How it was run: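 LEC seeded at 25,000 cells/well in EGM-2MV medium onto E-plate wells already holding peptide, so the cells dilute the peptide to its final concentration. Plate equilibrated 30 min at room temperature, then loaded into the RTCA system. Cell index analysed at 1 h as the adhesion read-out.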
# [8] = tested on: cell apoptosis; conditions: cited from earlier work
# [9] = tested on: LEC; experiment: CytoTox-ONE LDH release cytotoxicity assay on LEC; conditions: 72 h, complete media control = 100%
# [10] = tested on: LEC
molecule,measurement,setting,value
LMRKSQILISSWF [SP5028],"LDH level, MEC",[1],more than 150%
same,"LDH activity compared to the control, MEC",[1],more than 200%
same,IC50,[2],58.2 ± 35.2 µM
LLRLLLLIESWLE [SP5030],IC50,[3],93.2 ± 42.3 µM
same,"cytotoxic (LDH) activity, HUVEC",[4],significant cytotoxic activity
LLRSSLILLQGSWF [SP5031],IC50,[5],158 ± 122 µM
same,IC50,[6],25.1 µM
same,IC50,[2],96.9 ± 34.3 µM
same,IC50,[3],83.4 ± 21.9 µM
same,IC50,[7],24.2 µM
"LLRISLLLIQSWLE [tilted PRL peptide, reference compound]",cell apoptosis,"[8]; ref Nguyen et al., 2006",led to cell apoptosis
RLRLLTLQSWLL [SP5001],"LDH activity compared to the control, LEC",[9],significant LDH activity
same,"LDH level, MEC",[1],more than 150%
same,"LDH activity compared to the control, MEC",[1],more than 200%
same,IC50,[2],50.7 ± 31.8 µM
same,IC50,[3],52.4 ± 27.8 µM
LLHISLLLIESRLE [SP5032],IC50,[3],80.1 ± 47.9 µM
same,"cytotoxic (LDH) activity, HUVEC",[4],significant cytotoxic activity
LLRISLLLIESWLE [SP5033],"LDH activity compared to the control, LEC",[10],significant LDH activity
same,IC50,[3],81.1 ± 37.2 µM
"PRL protein: prolactin (PRL) protein (protein, UniProt P01236 29-227, looked up) Prolactin: LPICPGGAARCQVTLRDLFDRAVVLSHYIHNLSSEMFSEFDKRYTHGRGFITKAINSCHTSSLATPEDKEQAQQMNQKDFLSLIVSILRSWNEPLYHLVTEVRGMQEAPEAILSKAVEIEEQTKRLLEGMELIVSQVHPETKENEIYPVWSGLPSLQMADEESRLSAYYNLLHCLRRDSHKIDNYLKLLKCRIIHNNNC",apoptosis in a prostate cancer model,"[8]; prostate cancer model, ref Giuffrida et al., 2010",induced apoptosis
